Data set [1] deals with U937 cells. The data set can be described thus: In vitro antiproliferative assay. It is filed as cell-based. The following applies: Homo sapiens, U-937, 48 h, read-out: U937 IC50. In short, it runs like this: (§1)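 Cells kept in RPMI-1640 with 10% FBS at 37°C, 5% CO2. Passaged into plates the day before dosing and grown at least 4 h before test compound was added. Exposure was 48 h, then 0.5% MTT for 4 h. Formazan was dissolved in DMSO for 15 min and absorbance read at 570 nm. Inhibition was taken relative to control wells, and IC50 was obtained by regression of concentration versus inhibition ratio.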

For data set [2], the system named is KG-1 cells. The data set is described as follows: In vitro antiproliferative assay. The following applies: Homo sapiens, KG-1, 48 h, read-out: KG-1 IC50. It is filed as cell-based. In short, it runs like this: as §1
The test system of data set [3] is U266 cells. The data set can be described thus: In vitro antiproliferative assay. Type of data set: cell-based. The settings on record: Homo sapiens, U-266, 48 h, read-out: U266 IC50. An outline of the steps: as §1
Data set [4] concerns HeLa cells. The data set is described as follows: In vitro antiproliferative assay. Type of data set: cell-based. The settings on record: Homo sapiens, 48 h, read-out: HeLa IC50. In short, it runs like this: as §1
Data set [5] has as its system HDAC (HeLa cell nuclear extract). The data set is described as follows: In vitro HDAC inhibition fluorescence assay. Type of data set: biochemical, human. The following applies: read-out: HeLa cell nuclear extract IC50, substrate Boc-Lys(acetyl)-AMC, mean of three experiments. In short, it runs like this:
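HeLa nuclear extract preincubated with test compound at several concentrations, 10 min at 37°C. Boc-Lys(acetyl)-AMC then added and incubated 30 min at 37°C. Reaction stopped with developer containing trypsin and trichostatin A. Fluorescence read 20 min later (ex 390/em 460 nm). Inhibition calculated relative to control wells. IC50 obtained by regression of concentration against inhibition ratio.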

The test system of data set [6] is HCT116 cells. The data set can be described thus: In vitro antiproliferative assay. It is filed as cell-based. The following applies: Homo sapiens, HCT-116, 48 h, read-out: HCT116 IC50. An outline of the steps:
as §1

For data set [7], the system named is H7402 cells. The data set can be described thus: In vitro antiproliferative assay. Type of data set: cell-based. The following applies: Homo sapiens, H7402, 48 h, read-out: H7402 IC50. An outline of the steps:
as §1

For data set [8], the system named is U937 xenograft. The data set can be described thus: In vivo antitumor assay in U937 xenograft model. Also on record: species or system male athymic nude mice (BALB/c-nu). An outline of the steps: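 U937 cells were injected subcutaneously into the right flank of male BALB/c-nu mice aged 5–6 weeks. After about 10 days, at roughly 100 mm3, mice were randomized six per group. Dosing was oral, 100 mg/kg daily for 12 days, with controls given an equal volume of PBS. Calipers were used every 3 days, V = ab2/2, and RTV = Vt/V0. Body weight was tracked. Tumors were weighed and organs inspected at necropsy. Analysis used a two-tailed t-test, P<0.05.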

In data set [9] the test system is HDAC (HeLa cell nuclear extract). The settings on record: read-out: HeLa cell nuclear extract IC50; HDAC inhibition; ref Zhang et al.[8]; cited from earlier work.
Setting [10] is: U937 xenograft mice, 100 mg/kg once a day orally for 12 days.

SMILES strings stand for the structures. Read-outs that look alike come from different tables or passages of the source.

Broadly, the IC50 is the point on the concentration scale where inhibition reaches its midpoint. `COc1cccc(CN[C@H](C(=O)Nc2ccc(C(=O)NO)cc2)c2ccccc2)c1` [Compound 9d, (S)-N-Hydroxy-4-(2-((3-methoxybenzyl)amino)-2-phenylacetamido)benzamide]: the IC50 came to 530 nM in data set [1]; 900 nM in data set [2]; 980 nM in [3]; 5400 nM in data set [4]; 70 nM in data set [5]; 1300 nM in data set [6]. For the same compound, the IC50 in data set [7] was determined as 3500 nM. For the same compound, the “Relative increment ratio (T/C)” value in data set [8] (U937 xenograft in nude mice, 100 mg/kg once a day orally for 12 days) was found to be 43%. Further, the Body weight loss result in data set [8] (setting [10]) is listed as “no significant body weight loss”. For the same compound, the “Toxic signs in macroscopic analysis of liver and spleen” value in data set [8] (setting [10]) is recorded as “no evident toxic signs”. In [8] (U937 xenograft, 100 mg/kg po, tumor growth curve and final tumor tissue size), the Oral antitumor activity result is “comparable with SAHA”.

In the case of `O=C(NO)c1ccc(NC(=O)[C@@H](NCc2ccc(Cl)cc2)c2ccccc2)cc1` [Compound 9e, (S)-4-(2-((4-Chlorobenzyl)amino)-2-phenylacetamido)-N-hydroxybenzamide], the IC50 in data set [1] was 950 nM; in data set [2] it was 2000 nM; in data set [3], 3000 nM; in data set [4], 15600 nM; in data set [5], 13.8 nM; in [6], 3000 nM. For the same compound, the IC50 in data set [7] was 9600 nM.

With `O=C(NO)c1ccc(NC(=O)[C@@H](NCc2ccc(O)cc2)c2ccccc2)cc1` [Compound 9f, (S)-N-Hydroxy-4-(2-((4-hydroxybenzyl)amino)-2-phenylacetamido)benzamide], the IC50 in data set [1] came to 980 nM; in [2], 2500 nM; in data set [3], 3300 nM; in [4] it was 6800 nM; in data set [5], 50.3 nM; in [6], 3000 nM. In [7], the IC50 was determined as 12400 nM.

For `COc1cc(CN[C@H](C(=O)Nc2ccc(C(=O)NO)cc2)c2ccccc2)ccc1O` [Compound 9g, (S)-N-Hydroxy-4-(2-((4-hydroxy-3-methoxybenzyl)amino)-2-phenylacetamido)benzamide], the IC50 in [1] worked out at 2000 nM; in [2], 5600 nM; in data set [3], 4300 nM; in data set [4] it was 200 nM; in data set [5], 72 nM; in [6], 6200 nM. For the same compound, in [7], the IC50 was 200 nM.

For `O=C(CCCCCCC(=O)Nc1ccccc1)NO` [SAHA, suberoylanilide hydroxamic acid], the IC50 in data set [9] is 146 nM.

These data come from PMC4603714 (Drug Design, Development and Therapy, 2015).
